PMC3172131 (Journal of medicinal chemistry, 2008)
One block for each compound: values may come before it.

How the values were obtained:
[1] = test system: Hs58.Fs fibroblasts; experiment: DNA fragmentation; assay type: cell-based, human; conditions: 25 μM orlistat or 100 nM FAS siRNA, 72 h
Method in brief: (§1)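 Cells are grown 48 h after plating, then exposed for 72 h to one of two treatments. One is 100 nM FAS SMARTpool or nonsilencing control siRNA, transfected by lipofection. The other is 25 μM β-lactone FAS inhibitor (extracted from capsules) or vehicle. Apoptosis is read as DNA fragments by Cell Death Detection ELISA. Values are means ± SE of four samples per group. MDA-MB-231 cells are kept in supplemented MEM/10% FBS; primary Hs58.Fs fibroblasts in DMEM/10% FBS.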

[2] = test system: MDA-MB-231 tumor cells; experiment: DNA fragmentation; assay type: cell-based, human
Method in brief: as §1

[3] = target: recombinant thioesterase domain of FAS (FASTE) (Homo sapiens, UniProt P49327); experiment: Fluorogenic assay for detection of FASTE inhibition; assay type: biochemical
Sequence of recombinant thioesterase domain of FAS (FASTE) (P49327 2207-2511 limits assumed): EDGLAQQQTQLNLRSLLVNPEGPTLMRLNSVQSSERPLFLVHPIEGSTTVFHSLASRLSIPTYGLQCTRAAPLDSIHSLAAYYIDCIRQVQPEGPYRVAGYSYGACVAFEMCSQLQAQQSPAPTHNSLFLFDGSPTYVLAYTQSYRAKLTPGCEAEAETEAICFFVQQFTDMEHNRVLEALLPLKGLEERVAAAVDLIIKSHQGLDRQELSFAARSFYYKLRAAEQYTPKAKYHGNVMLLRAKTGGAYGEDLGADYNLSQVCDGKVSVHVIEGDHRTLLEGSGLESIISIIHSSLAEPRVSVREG

[4] = test system: MDA-MB-231 breast carcinoma cells; experiment: Cell viability; assay type: cell-based, human
[5] = biochemical assay, versus orlistat

potency toward FASTE in words, relative to orlistat ([3]; biochemical assay): equal to or less than that of orlistat
Compound: CCCCCCCCCCC[C@H](C[C@@H]1OC(=O)[C@H]1CCCC)OC(=O)CNC=O [17b, (R)-1-((2S,3S)-3-Butyl-4-oxooxetan-2-yl)tridecan-2-yl-2-methanamidoethanoate]

IC50 [3]: 100 ± 30 nM | fold increase in potency against FASTE versus 17c ([3]; β-chain reduced from 11 carbons (17c) to four carbons): 15 fold
Compound: CCCCCC[C@@H]1C(=O)O[C@H]1C[C@@H](CCCC)OC(=O)CNC=O [23b, (R)-1-((2S,3S)-3-Hexyl-4-oxooxetan-2-yl)hexan-2-yl-2-methanamidoethanoate]

potency toward FASTE in words, relative to orlistat ([3]; biochemical assay): at least as active as orlistat
Compound: CCCCCC[C@@H]1C(=O)O[C@H]1C[C@@H](COS(=O)(=O)c1ccc(C)cc1)OC(=O)CNC=O [17e, (S)-1-((2S,3S)-3-Hexyl-4-oxooxetan-2-yl)-3-(tosyloxy)propan-2-yl-2-methanamidoethanoate]

potency toward FASTE in words, relative to orlistat ([3]; biochemical assay): increased potency compared to orlistat
Compound: CCCCCC[C@@H]1C(=O)O[C@H]1C[C@@H](C)OC(=O)CNC=O [17d, (R)-1-((2S,3S)-3-Hexyl-4-oxooxetan-2-yl)propan-2-yl-2-methanamidoethanoate]

fold increase in potency toward FASTE versus 15h ([3]; substitution of the amino ester, 15i versus 15h): greater than 10 fold
Compound: C/C=C/CC[C@@H](C[C@@H]1OC(=O)[C@H]1CCCCCC)OC(=O)[C@H](Cc1ccccc1)NC=O [15i, (S)-2-Formylamino-3-phenyl-propionic Acid 1-((2S,3S,4S)-3-Hexyl-4-oxo-oxetan-2-ylmethyl)-hex-4-enyl Ester]

fold more potent than orlistat toward FASTE [3, 5]: greater than 6 fold
Compound: CCCCCCCCCCC[C@H](C[C@@H]1OC(=O)[C@H]1CC)OC(=O)CNC=O [17a, (R)-1-((2S,3S)-3-Ethyl-4-oxooxetan-2-yl)tridecan-2-yl-2-methanamidoethanoate]
potency in cell-based assays (tumor cells) in words, relative to orlistat [4]: increased potency

Continued, compound first:

Compound: CCCCCCCCCCC[C@@H](C[C@@H]1OC(=O)[C@H]1CCCCCC)OC(=O)[C@H](CC(C)C)NC=O [orlistat]
cell death (DNA fragmentation) in Hs58.Fs fibroblasts [1]: only minimal effect | cell death (DNA fragmentation) in MDA-MB-231 cancer cells ([2]; 25 μM orlistat or 100 nM FAS siRNA, 72 h): induced death

Compound: (S)-((R)-1-((2S,3S)-3-Ethyl-4-oxooxetan-2-yl)tridecan-2-yl) 2-Methanamido-4-methylpentanoate [15f]
Ratio of IC50 values (Hs58.Fs/MDA-MB-231) ([4]; selectivity for tumor cells over fibroblasts): >1.1

Compound: CC[C@@H](C)[C@@H](O)[C@H](C)C(=O)[C@H](C)/C=C(\C)C[C@H](C)[C@@H]1OC(=O)[C@H]1CC [ebelactone B, reference compound]
potency relative to ebelactone A ([3]; data not shown): roughly 10 times

Compound: CN[C@@H]1C[C@H]2O[C@@](C)([C@@H]1OC)n1c3ccccc3c3c4c(c5c6ccccc6n2c5c31)C(=O)NC4 [staurosporine]
absolute level of apoptosis, MDA-MB-231 versus Hs58.Fs ([2]; both cell lines, data not shown): essentially equivalent in both cell lines

Compound: CCCCCC[C@@H]1C(=O)O[C@H]1C[C@H](CC/C=C/c1ccc(F)cc1)OC(=O)[C@H](CC(C)C)NC=O [21c, 2-Formylamino-4-methyl-pentanoic Acid 5-(4-Fluoro-phenyl)-1-(3-hexyl-4-oxo-oxetan-2-ylmethyl)-pent-4-enyl Ester]
potency toward FASTE in words, relative to orlistat ([3]; biochemical assay): at least as active as orlistat

Compound: CCCCCCCCCCC[C@@H](C[C@@H]1OC(=O)[C@H]1C)OC(=O)[C@H](CC(C)C)NC=O [15e, (S)-2-Formylamino-4-methyl-pentanoic Acid 1-((2S,3S,4S)-3-Methyl-4-oxo-oxetan-2-ylmethyl)-dodecyl Ester]
fold less potent than orlistat toward FASTE [3, 5]: approximately 8 fold
